The record followed here is ChEMBL document CHEMBL4373742, “Novel thiazolidinedione-hydroxamates as inhibitors of Mycobacterium tuberculosis virulence factor Zmp1” (Eur J Med Chem, 2020).

For series [1], the system named is Mycobacterium tuberculosis. The experiment in a line: Antimycobacterial activity against Mycobacterium tuberculosis H37Ra infected in mouse RAW264.7 cells assessed as inhibition of intracellular bacterial growth at 10 uM after 24 hrs by luciferase reporter gene based assay relative to control. Type of series: functional. The following applies: RAW264.7, 24 h, read-out: INH. The procedure, abridged: (§1)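 Murine RAW264.7 macrophages (DMEM + 10% heat-inactivated FCS, 37 °C, 5% CO2; 40.000 cells/well) infected 2 h at 37 °C with luciferase-reporter Mtb H37Ra (pSMT1) at MOI 10. Extracellular bacteria were killed with 100 µg/ml gentamicin for 1 h. Compounds were given at 10 and 100 µM final; isoniazid reference 0.1 µM. After 24 h, cells were lysed in 1% Triton X-100 and read by luminescence after n-decanal addition. Inhibition % was calculated versus untreated control; mean of triplicates.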
A general note: Reporter assays use an easily measured gene product as a stand-in for the process of interest.

The nature of series [2]: Inhibition of Mycobacterium tuberculosis Zinc metalloprotease-1 using angiotensin 2 as substrate preincubated for 3 mins and measured after 20 mins by MALDI-TOF MS analysis. A digest of the protocol: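 Zmp1 digestion of human angiotensin II in NH4HCO3 at 37 °C: 3 min preincubation with inhibitor, then 20 min reaction with recombinant Mtb Zmp1, monitored by MALDI-TOF MS. IC50 derived from slope ratios, inhibited versus control, at three inhibitor concentrations within 20–80 µM.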

Series [3] deals with Mycobacterium tuberculosis. The experiment in a line: Inhibition of Mycobacterium tuberculosis Zinc metalloprotease-1 at 40 uM using angiotensin 2 as substrate preincubated for 3 mins and measured after 20 mins by MALDI-TOF MS analysis relative to control. The procedure, abridged: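 Human angiotensin II substrate in NH4HCO3 was preincubated 3 min at 37 °C with inhibitor in acetone (acetone alone for control). Recombinant Mtb Zmp1 was added and the reaction ran 20 min at 37 °C. Cleavage was followed by MALDI-TOF MS (reflectron positive mode). Inhibition rate at 40 µM was taken as the inverted ratio of time-course slopes, inhibited versus control. Phosphoramidon reference at 40 µM final.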

Series [4] deals with Mycobacterium tuberculosis. Put plainly: Antimycobacterial activity against Mycobacterium tuberculosis H37Ra infected in mouse RAW264.7 cells assessed as inhibition of intracellular bacterial growth at 100 uM after 24 hrs by luciferase reporter gene based assay relative to control. Type of series: functional. The following applies: RAW264.7, 24 h. The procedure, abridged: as §1

A short description of series [5]: Cytotoxicity against mouse RAW264.7 cells assessed as reduction in cell viability after 24 hrs by neutral red dye based assay. A digest of the protocol:
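Neutral red uptake assay on RAW264.7 murine macrophages in DMEM + 10% heat-inactivated FCS, 40.000 cells/well, seeded the day before. Two-fold serial dilutions from 128 µM final. Exposure 24 h at 37 °C, 5% CO2; then neutral red for 3 h, extraction with 1:1 ethanol/acetic acid. OD read at 530 nm (reference 620 nm).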

Series [6] can be described thus: Selectivity index, ratio of CC50 for mouse RAW264.7 cells to MIC90 for antimycobacterial activity against Mycobacterium tuberculosis H37Rv. Type of series: toxicity. The following applies: read-out: Selectivity Index.
Series [7] deals with Mycobacterium tuberculosis. Put plainly: Antimycobacterial activity against Mycobacterium tuberculosis H37Ra infected in mouse RAW264.7 cells assessed as inhibition of intracellular bacterial growth at 10 uM after 24 hrs by luciferase reporter gene based assay. Type of series: functional, organism-based. The procedure, abridged:
as §1

The subject of series [8] is Mycobacterium tuberculosis. Put plainly: Antimycobacterial activity against Mycobacterium tuberculosis H37Ra infected in mouse RAW264.7 cells assessed as inhibition of intracellular bacterial growth at 100 uM after 24 hrs by luciferase reporter gene based assay. It is filed as functional, organism-based. A digest of the protocol:
as §1

Activity calls are given as the source filed them. No cut-off for these calls is given here. A value given as a limit tells only on which side of the number the result lay.

Take `O=C(CN1C(=O)S/C(=C\c2ccc(C(F)(F)F)cc2)C1=O)NOCc1ccccc1`: the percent inhibition of intracellular bacterial growth at 10 µM in series [1] was determined as 48.8%. In series [2], it took 38 µM to reach half-maximal inhibition (IC50). Also, the inhibition (as a rule, the relative decrease from the control value, in per cent) in series [3] was 64.9%. In series [4], the inhibition in vivo (commonly the drop in the measured response relative to a control, in per cent) at 100 µM worked out at 70.4%. The CC50 – broadly, the concentration that lowers cell viability or growth by half – at 24 h in series [5] is > 128 µM.
In the case of `C=CCONC(=O)C(C)N1C(=O)CSC1=O` (centres undefined), the percent inhibition of intracellular bacterial growth at 10 µM in series [1] is 21.6%. For the same compound, in series [2], the IC50 – broadly, the concentration that inhibits the measured activity by half – was in the range of 20 to 160 µM. In series [3], this compound came in with an inhibition of 57.9%. The cytotoxic concentration (CC50) at 24 h in series [5] was > 128 µM.
The matching figures for `O=C(CN1C(=O)S/C(=C\c2ccccc2)C1=O)NOCc1ccccc1`: 38.3%, 20 to 160 µM, 59.5% and > 128 µM.
The matching figures for `CC(C(=O)NOCc1ccccc1)N1C(=O)S/C(=C\c2ccccc2)C1=O` (centres undefined): 46.9%, 20 to 160 µM, 93.3% and > 128 µM.
Consider `CCCC/C=C1\SC(=O)N(C(C)C(=O)NOCc2ccccc2)C1=O` (centres undefined), for which the selectivity ratio in series [6] is > 0.7. Moreover, the inhibition result in series [7] was “inactive”. In addition, the IC50 in series [2] was 20 to 160 µM. Moreover, the inhibition in series [3] was 37.1%. Besides, in series [5], the 50% cytotoxic concentration (CC50) at 24 h stood at 43.9 µM.
With `CC(C(=O)NOCc1ccccc1)N1C(=O)CSC1=O` (centres undefined), in series [2], the IC50 was 20 to 160 µM. For the same compound, the inhibition in series [3] was determined as 78.1%. Moreover, the 50% cytotoxic concentration (CC50) at 24 h in series [5] was > 128 µM.
For the compound `C=CCONC(=O)CN1C(=O)S/C(=C\c2ccc(C(F)(F)F)cc2)C1=O`, the inhibition result in series [7] was “inactive”. The compound further registered an IC50 in series [2] of 20 to 160 µM. This compound displayed an inhibition in series [3] of 87.2%. Moreover, the CC50 at 24 h in series [5] was > 128 µM.
Regarding `C=CCONC(=O)CN1C(=O)S/C(=C\c2ccc(F)cc2)C1=O`, the IC50 in series [2] lay in the range of 20 to 160 µM. In series [3], this compound had an inhibition of 69.8%. Besides, the CC50 at 24 h in series [5] is > 128 µM.
On to `CC/C(=C(\c1ccccc1)c1ccc(OCCN(C)C)cc1)c1ccccc1` [TAMOXIFEN], for which the CC50 at 24 h in series [5] was determined as 11.1 µM.
In series [2], `O=C(CN1C(=O)CSC1=O)NOCc1ccccc1` gave an IC50 of 20 to 160 µM. For the same compound, the inhibition in series [3] is 31.9%. For the same compound, the CC50 at 24 h in series [5] was > 128 µM.
`C=CCONC(=O)C(C)N1C(=O)S/C(=C\c2ccc(C(F)(F)F)cc2)C1=O` (centres undefined): the inhibition result in series [7] was “inactive”. The IC50 in series [2] lay within 20 to 160 µM. This compound returned an inhibition in series [3] of 44.5%. Further, in series [5], the CC50 at 24 h was > 128 µM.
The like results for `CCCC/C=C1\SC(=O)N(CC(=O)NOCc2ccccc2)C1=O` were, in that order, “inactive”, 20 to 160 µM, 99.8% and > 128 µM.
For `CC(C)C[C@H](NP(=O)(O)O[C@@H]1O[C@@H](C)[C@H](O)[C@@H](O)[C@H]1O)C(=O)N[C@@H](Cc1c[nH]c2ccccc12)C(=O)O` [PHOSPHORAMIDON], in series [2], the IC50 lay within 20 to 160 µM. This compound registered an inhibition in series [3] of 78%.
As for `CC(C(=O)NOCc1ccccc1)N1C(=O)S/C(=C\c2ccc(C(F)(F)F)cc2)C1=O` (centres undefined), in series [1], the percent inhibition of intracellular bacterial growth at 10 µM is 19.4%. Also, the IC50 in series [2] was 20 to 160 µM. In series [3], this compound gave an inhibition of 16.3%. Besides, the CC50 at 24 h in series [5] was > 128 µM.
The like results for `C=CCONC(=O)CN1C(=O)CSC1=O` were, in that order, 30.2%, 20 to 160 µM, 92.2% and > 128 µM.
For `CC(C(=O)NOCc1ccccc1)N1C(=O)S/C(=C\c2ccc(F)cc2)C1=O` (centres undefined), the percent inhibition of intracellular bacterial growth at 10 µM in series [1] worked out at 25.1%. This compound also returned an IC50 in series [2] of 20 to 160 µM. The compound also returned an inhibition in series [3] of 95.8%. Further, in series [5], the CC50 at 24 h was > 128 µM.
Compound `C=CCONC(=O)C(C)N1C(=O)S/C(=C\CCCC)C1=O` (centres undefined) came in with an IC50 in series [2] of 20 to 160 µM. The compound further registered an inhibition in series [3] of 34.7%. Moreover, the CC50 at 24 h in series [5] was > 128 µM.
As to `O=C(CN1C(=O)S/C(=C\c2ccc(F)cc2)C1=O)NOCc1ccccc1`, the percent inhibition of intracellular bacterial growth at 10 µM in series [1] was determined as 20.6%. Further, the IC50 in series [2] was 20 to 160 µM. Besides, the inhibition in series [3] is 78.3%. Further, the CC50 at 24 h in series [5] is > 128 µM.
As to `C=CCONC(=O)C(C)N1C(=O)S/C(=C\c2ccccc2)C1=O` (centres undefined), the IC50 in series [2] was 20 to 160 µM. Also, the inhibition in series [3] was found to be 13%. For the same compound, the CC50 at 24 h in series [5] is > 128 µM.
The like results for `C=CCONC(=O)CN1C(=O)S/C(=C\c2ccccc2)C1=O` were, in that order, 20 to 160 µM, 59% and > 128 µM.
`C=CCONC(=O)CN1C(=O)S/C(=C\CCCC)C1=O`: in series [6], the selectivity ratio is > 2.1. Further, in series [8], the inhibition result was “Active”. It took 18 µM to reach half-maximal inhibition in series [2] (IC50). The compound further yielded an inhibition in series [3] of 89.9%. In addition, in series [5], the CC50 at 24 h was > 128 µM.
As to `C=CCONC(=O)C(C)N1C(=O)S/C(=C\c2ccc(F)cc2)C1=O` (centres undefined), in series [2], the IC50 is 20 to 160 µM. Besides, the inhibition in series [3] was 95.5%. The CC50 at 24 h in series [5] was > 128 µM.
